Measurements reported in ChEMBL document CHEMBL3621107, “Ring fusion strategy for synthesis and lead optimization of sulfur-substituted anthra[1,2-c][1,2,5]thiadiazole-6,11-dione derivatives as promising scaffold of antitumor agents” (Eur J Med Chem, 2015).

Tests used:
ACHN = experiment: Cytotoxicity against human ACHN cells assessed as cell growth at 10 uM after 48 hrs by SRB assay relative to control; format: functional; conditions: read-out: Activity
In short: (§1)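 First-stage NCI-60 screen by the NCI Developmental Therapeutics Program. Each compound was tested once at a single concentration of 10 μM against the 60-cell-line panel. Growth percentage was reported for each cell line.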

SNB-19 = experiment: Cytotoxicity against human SNB19 cells assessed as cell growth at 10 uM after 48 hrs by SRB assay relative to control; format: functional; conditions: SNB-19, 48 h, read-out: Activity
In short: (§2)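 NCI-60 one-dose screen run by NCI DTP: each cell line exposed to a single 10 µM dose, and percentage growth recorded against untreated growth.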

NCI-H226 = experiment: Cytotoxicity against human NCI-H226 cells assessed as cell growth at 10 uM after 48 hrs by SRB assay relative to control; format: functional; conditions: NCI-H226, 48 h, read-out: Activity
In short: (§3)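 First-stage NCI DTP one-dose screen against the 60 human tumour cell line panel. Compounds were tested at a single 10 μM level, and results are given as growth percentage.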

UACC-257 = experiment: Cytotoxicity against human UACC257 cells assessed as cell growth at 10 uM after 48 hrs by SRB assay relative to control; format: functional; conditions: UACC-257, 48 h, read-out: Activity; in short: as §2
HOP-62 = experiment: Cytotoxicity against human HOP62 cells assessed as cell growth at 10 uM after 48 hrs by SRB assay relative to control; format: functional; conditions: HOP-62, 48 h, read-out: Activity; in short: as §1
DU-145 = experiment: Cytotoxicity against human DU145 cells after 72 hrs by MTT assay; format: functional, cell-based; conditions: DU-145, 72 h
In short: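 DU-145 cells grown in RPMI-1640 with 5% heat-inactivated fetal calf serum at 37 °C, 5% CO2. About 2×10^3 cells per well were seeded and incubated for 24 h. Compounds were dissolved in DMSO freshly and diluted into medium (vehicle 0.1% DMSO), then cells were exposed for 72 h. MTT was added for 3 h at 37 °C and absorbance read at 570 nm.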

T47D = experiment: Cytotoxicity against human T47D cells assessed as cell growth at 10 uM after 48 hrs by SRB assay relative to control; format: functional; conditions: read-out: Activity; in short: as §2
KM12 = experiment: Cytotoxicity against human KM12 cells assessed as cell growth at 10 uM after 48 hrs by SRB assay relative to control; format: functional; conditions: KM12, 48 h, read-out: Activity; in short: as §1
PC-3 [1] = experiment: Cytotoxicity against human PC3 cells after 48 hrs by SRB assay; format: functional, cell-based; conditions: PC-3, 48 h
In short: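 Second-stage NCI-60 panel run by the NCI Developmental Therapeutics Program, covering nine tumour subpanels. Five concentrations were tested: 0.01, 0.1, 1, 10 and 100 μM. Percentage growth at each level was plotted against log10 drug concentration. GI50, TGI and LC50 were read from these dose-response curves. Subpanel MID values were divided into the full-panel MID to give selectivity ratios.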

SF-539 = experiment: Cytotoxicity against human SF539 cells assessed as cell growth at 10 uM after 48 hrs by SRB assay relative to control; format: functional; conditions: SF-539, 48 h, read-out: Activity; in short: as §3
M14 = experiment: Cytotoxicity against human M14 cells assessed as cell growth at 10 uM after 48 hrs by SRB assay relative to control; format: functional; conditions: M14, 48 h, read-out: Activity; in short: as §1
MDA-MB-435 = experiment: Cytotoxicity against human MDA-MB-435 cells assessed as cell growth at 10 uM after 48 hrs by SRB assay relative to control; format: functional; conditions: MDA-MB-435, 48 h, read-out: Activity; in short: as §3
HCT-15 = experiment: Cytotoxicity against human HCT15 cells assessed as cell growth at 10 uM after 48 hrs by SRB assay relative to control; format: functional; conditions: HCT-15, 48 h, read-out: Activity; in short: as §1
MDA-MB-231 = experiment: Cytotoxicity against human MDA-MB-231 cells assessed as cell growth at 10 uM after 48 hrs by SRB assay relative to control; format: functional; conditions: MDA-MB-231, 48 h, read-out: Activity; in short: as §3
PC-3 [2] = experiment: Cytotoxicity against human PC3 cells assessed as cell growth at 10 uM after 48 hrs by SRB assay relative to control; format: functional; conditions: PC-3, 48 h, read-out: Activity; in short: as §3
OVCAR-5 = experiment: Cytotoxicity against human OVCAR5 cells assessed as cell growth at 10 uM after 48 hrs by SRB assay relative to control; format: functional; conditions: OVCAR-5, 48 h, read-out: Activity; in short: as §3
NCI-H522 = experiment: Cytotoxicity against human NCI-H522 cells assessed as cell growth at 10 uM after 48 hrs by SRB assay relative to control; format: functional; conditions: NCI-H522, 48 h, read-out: Activity; in short: as §3
786-0 = experiment: Cytotoxicity against human 786-0 cells assessed as cell growth at 10 uM after 48 hrs by SRB assay relative to control; format: functional; conditions: 786-0, 48 h, read-out: Activity; in short: as §1
MOLT-4 = experiment: Cytotoxicity against human MOLT4 cells assessed as cell growth at 10 uM after 48 hrs by SRB assay relative to control; format: functional; conditions: MOLT-4, 48 h, read-out: Activity; in short: as §3
[3] = Cytotoxicity against human Hs578T cells assessed as cell growth at 10 uM after 48 hrs by SRB assay relative to control; format: functional; conditions: Hs-578T, read-out: Activity; in short: as §1
HL-60(TB) = experiment: Cytotoxicity against human HL-60(TB) cells assessed as cell growth at 10 uM after 48 hrs by SRB assay relative to control; format: functional; conditions: HL-60, 48 h, read-out: Activity
In short: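 NCI Developmental Therapeutics Program 60-cell-line screen, first stage: a single dose of 10 μM against the panel, reported as percentage growth.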

[4] = Cytotoxicity against human EKVX cells assessed as cell growth at 10 uM after 48 hrs by SRB assay relative to control; format: functional; conditions: read-out: Activity; in short: as §1
SK-OV-3 = experiment: Cytotoxicity against human SKOV3 cells assessed as cell growth at 10 uM after 48 hrs by SRB assay relative to control; format: functional; conditions: SK-OV-3, 48 h, read-out: Activity; in short: as §3
MDA-MB-468 = experiment: Cytotoxicity against human MDA-MB-468 cells assessed as cell growth at 10 uM after 48 hrs by SRB assay relative to control; format: functional; conditions: MDA-MB-468, 48 h, read-out: Activity; in short: as §3
A498 = experiment: Cytotoxicity against human A498 cells assessed as cell growth at 10 uM after 48 hrs by SRB assay relative to control; format: functional; conditions: A498, 48 h, read-out: Activity; in short: as §1
NCI/ADR-RES = experiment: Cytotoxicity against human NCI/ADR-RES cells assessed as cell growth at 10 uM after 48 hrs by SRB assay relative to control; format: functional; conditions: read-out: Activity; in short: as §3
A549 = experiment: Cytotoxicity against human A549 cells assessed as cell growth at 10 uM after 48 hrs by SRB assay relative to control; format: functional; conditions: A549, 48 h, read-out: Activity; in short: as §1
SK-MEL-2 = experiment: Cytotoxicity against human SK-MEL-2 cells assessed as cell growth at 10 uM after 48 hrs by SRB assay relative to control; format: functional; conditions: SK-MEL-2, 48 h, read-out: Activity; in short: as §3
SF-295 = experiment: Cytotoxicity against human SF295 cells assessed as cell growth at 10 uM after 48 hrs by SRB assay relative to control; format: functional; conditions: SF-295, 48 h, read-out: Activity; in short: as §3

Work on O=C1c2ccccc2C(=O)c2c1cc(Sc1ccccc1Br)c1nsnc21 yielded a growth at 10 µM (ACHN) of 25.5%, a growth at 10 µM (SNB-19) of 71.4% and a growth at 10 µM (NCI-H226) of 92.1%. The growth at 10 µM (UACC-257) was 4.75%, the growth at 10 µM (HOP-62) was 4.88% and the IC50 (DU-145) was 9.58 µM. The growth at 10 µM (T47D) was -33%, the growth at 10 µM (KM12) was 57.9% and the IC50 (PC-3 [1]) was 5.76 µM. It also gave a growth at 10 µM (SF-539) of -5.66%, a growth at 10 µM (M14) of 59.5% and a growth at 10 µM (MDA-MB-435) of -73%. It also gave a growth at 10 µM (HCT-15) of 39.7%, a growth at 10 µM (MDA-MB-231) of 16.9% and a growth at 10 µM (PC-3 [2]) of 4.23%. For the same compound, the growth at 10 µM (OVCAR-5) was 121%, the growth at 10 µM (NCI-H522) was 30.8% and the growth at 10 µM (786-0) was -6.19%. It also gave a growth at 10 µM (MOLT-4) of 29.7%, a growth at 10 µM [3] of 54.2% and a growth at 10 µM (HL-60(TB)) of -44%. For the same compound, the growth at 10 µM [4] was 77.7%, the growth at 10 µM (SK-OV-3) was 66.7% and the growth at 10 µM (MDA-MB-468) was -79.9%. It also gave a growth at 10 µM (A498) of 24.2%, a growth at 10 µM (NCI/ADR-RES) of -29.9% and a growth at 10 µM (A549) of 95.4%. The growth at 10 µM (SK-MEL-2) was 35% and the growth at 10 µM (SF-295) was 100%.
